Source: PubChem BioAssay (several laboratories)
Hits are enriched below; roughly 1.4% of the tested compounds scored in any of these assays.
FXIa inh 1536: factor XIa (human) inhibition; P03951; purified FXIa, Boc-Glu-Ala-Arg-AMC fluorogenic substrate; inhibition, % at 5 µM; actives 0.14% (n = 220,000);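 active = inhibition of at least 40%; inactive = inhibition below 40%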;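 also: fluorescence of freed AMC excited at 355 nm; 0% = enzyme without compound and 100% = no enzyme blank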
Thrombin inh: inhibitors of human thrombin; inhibition, % at 5 µM; AID 1046; alpha-thrombin, Boc-VPR-AMC fluorogenic substrate cleavage; actives 0.26% (n = 220,000);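 active = inhibition at or above 40%; inactive = inhibition below 40%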;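 also: 0% = enzyme with no compound and 100% = wells without enzyme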
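System: Human alpha-thrombin protein | Medium: pH 7.5 Tris (50 mM) with NaCl 150 mM, Tween 20 0.05% | Times: Enzyme reaction carried out at room temperature | Detection: AMC fluorescence, 355/460 nm | Evaluation: Percent inhibition scaled between no-compound controls and no-enzyme blanks | Benchmarks: Enzyme without compound as high, wells lacking enzyme as low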
FXIIa inh: blocks human coagulation factor XIIa protease activity | inhibition, % at 5 µM | actives 0.3% (n = 220,000) | purified FXIIa, Boc-QGR-AMC fluorogenic substrate, 2 h; in the data active = inhibition above about 40%;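 also: 0% = enzyme with no compound and 100% = blank without enzyme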
m-calpain inh: inhibitors of pig calpain II | AID 1236 | purified calpain II, fluorogenic peptide substrate, 30 min | inhibition, % at 16 µM | actives 0.37% (n = 220,000);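 active = inhibition above about 50%, limit read from the data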
hK5 inh: inhibitors of human kallikrein 5. Q9Y337. recombinant hK5, fluorogenic AMC substrate cleavage. inhibition, % at 5 µM. actives 0.59% (n = 210,000);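 active = inhibition of 40% or more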;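 also: 0% = enzyme controls without compound and 100% = no-enzyme blanks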
Target sequence (Q9Y337 67-293 limits assumed): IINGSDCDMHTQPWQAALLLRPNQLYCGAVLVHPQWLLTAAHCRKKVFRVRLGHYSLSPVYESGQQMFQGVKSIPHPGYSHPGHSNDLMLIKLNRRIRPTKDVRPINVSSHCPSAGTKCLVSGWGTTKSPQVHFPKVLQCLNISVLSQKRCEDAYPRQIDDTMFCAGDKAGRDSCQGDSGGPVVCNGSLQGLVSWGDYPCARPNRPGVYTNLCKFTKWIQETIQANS
The depositor's hits bear a star; x = no result given; ! = not confirmed by another sample.

SMILES	FXIa inh 1536	Thrombin inh	FXIIa inh	m-calpain inh	hK5 inh
CN(CC(=O)Nc1ccccc1C(F)(F)F)C(=O)COc1ncnc2ccccc12	-3	-10	2	10	-11
O=C(CN1C(=O)/C(=C/c2cccc(Br)c2)SC1=S)Nc1cccnc1	4	2	15	-12	x
COCCCn1c(O)c(/C=C2\N=C(C#N)C(=Nc3ccc(C)cc3)O2)sc1=S	2	-7	5	16	0
COc1ccc(C(=O)Nc2ccccc2C(=O)NCc2ccco2)cc1OC	4	22	7	-1	42*
CC1CC(C)CN(CC(=O)N2CCOCC2)C1 (centres undefined)	-1	-2	9	-30	2
FC(F)(F)c1nnc2ccc(NCc3ccccc3)nn12	-4	0	0	92*	-9
O=C(Nc1ccc(Cc2ccncc2)cc1)c1ccco1	31	40*	18	10	70*
COc1cc(C(=O)OCCN2CCOCC2)cc(OC)c1OC	-1	0	14	-21	-6
Cc1ccc(-n2nnnc2SCC(=O)N2CCc3ccccc3C2)cc1	7	4	5	39	-21
Cn1c(N)c(C(=O)COC(=O)c2ncc(Cl)c(Cl)c2Cl)c(=O)n(C)c1=O	-2	-13	6	62*	3
CS(=O)(=O)N(CC(=O)Nc1ccccc1Cl)c1ccc(Cl)cc1	-1	-2	8	-22	1
COc1cccc(C(=O)Nc2sc3c(c2C#N)CCN(C(C)=O)C3)c1	30	4	26	35	42*
CCOc1ccc(CSCCNC(=S)Nc2ccccc2)cc1	1	20	-6	43	51*
O=C1CN(O)C=C2N=c3ccccc3=C2N1c1ccc([N+](=O)[O-])cc1	-2	-12	5	58*	-9
FC(F)(F)c1cc(-c2ccco2)nc(NCc2cccs2)n1	19	-4	23	-30	-3
O=C(c1cccnc1)n1nc(-c2ccco2)nc1NCc1cccs1	2	97*	8	16	0
CCCCC(=O)NC(=S)Nc1c(C)cc(Br)cc1C	-6	-4	7	20	-16
CN(C)CCN(C(=O)c1ccccc1Cl)c1nc2c(Cl)cccc2s1	3	-4	10	2	-6
Cc1cccc(CSC2=NCCN2C(=O)c2ccco2)c1	6	-8	19	14	-21
CCC(=O)Nc1ccc(C(=O)CSc2nc3ccccc3cc2CC)cc1	1	104*	21	12	60*
Cc1ccc(C(=O)c2c(C)oc3c2C(=O)C(=O)c2ccccc2-3)cc1	7	4	21	26	14
CCCCN(C)C(=O)CS(=O)(=O)Cc1nc(-c2cccc(OC)c2)oc1C	13	14	19	3	44*
Cc1ccc(C(=O)ONc2ccc(N=O)cc2)cc1	8	1	44*	-22	-8
O=C(CSc1cccc[n+]1[O-])c1cc(Cl)ccc1Cl	-1	0	12	70*	-1
CCOC(=O)C(=O)Nc1ccc(S(=O)(=O)Nc2ncccn2)cc1	4	21	3	19	17
SMILES	FXIa inh 1536	Thrombin inh	FXIIa inh	m-calpain inh	hK5 inh
Cc1c(C(=O)c2ccc(Cl)c(Cl)c2)cnc2cc3c(cc12)OCO3	4	-3	8	10	-7
Cc1nnc(NC(=O)c2cccc(F)c2)s1	4	7	16	9	44*
COc1ccc(NCC(=O)Nc2cc(S(=O)(=O)N3CCOCC3)ccc2N2CCOCC2)c(OC)c1	42*	17	35	15	24
CCN(CC)c1cc(C)c2cc(NC(=O)CNC(C)=O)ccc2n1	-8	0	-7	x	142*
Cc1ccc(NCC(=O)N/N=C/c2c[nH]c3ccccc23)cc1	-3	-8	2	70*	-7
COc1cccc(/C=N/NC(=O)CCn2cnc3ccccc32)c1	-5	-7	-3	19	-5
COc1ccc(Nc2nc(NC(C)(C)C)nc(N3CCCC3)n2)c(OC)c1	-16	-1	3	-9	-23
CN1CCN(c2ccc(CNS(=O)(=O)Cc3ccc(Cl)cc3)cc2)CC1	33	31	61*	11	18
COC(=O)c1cccc(N2CCCC2=O)c1	32	16	25	2	45*
COC(=O)c1ccc(NC2CC(=O)N(c3ccccc3C)C2=O)cc1 (centres undefined)	-1	45*	31	9	27
COc1cccc(/C=N/NC(=O)c2[nH]c(C)c(C(=O)N/N=C/c3cccc(OC)c3O)c2C)c1O	40*	3	19	-55	-159
CCCC(=O)NNC(=O)c1ccoc1C	9	18	40*	20	26
COc1ccc(C(=O)CSc2nc3[nH]ncc3c(=O)[nH]2)cc1	-6	-9	2	-2	-3
Cc1ccc(C(=O)NNC(=S)NC(=O)COc2ccccc2)cc1	41*	11	25	15	-164
O=C(NC1CCCC1)C(c1ccccn1)N(C(=O)c1csnn1)C1CCCCC1 (centres undefined)	21	-1	28	6	-5
COCc1c(C#N)c(NCc2cc(OC)c(OC)c(OC)c2)nc(C)c1[N+](=O)[O-]	0	-3	7	-2	2
O=C(NC1CCSC1)c1cccc(Cl)c1 (centres undefined)	4	-1	10	-2	23
Cc1cc2c(C)nc(N/N=C/c3ccc(F)cc3)nc2o1	9	-4	7	0	-20
COc1ccc(/C=N/NC(=O)CCn2cnc3ccccc32)cc1	41*	10	40*	17	41*
CCCCCCCCCCCCCCCCn1cc[n+](C)c1	0	-7	7	54*!	-1
CCCc1nnc(SCC(=O)N2CCCCC2)n1CC1CCCO1 (centres undefined)	0	17	21	14	57*
Clc1ccc(CSc2nnnn2-c2ccc3c(c2)OCO3)c(Cl)c1	-1	-1	1	32	1
O=C(NCC1OCCc2ccccc21)c1ccc(NC(=O)c2ccc(Cl)cc2)cc1 (centres undefined)	1	-2	6	-30	-7
N#CCCC1CCCC=C1N(Cc1ccccc1)C(=O)C(Cl)Cl (centres undefined)	57*	1	27	6	34
Cc1cc(=O)oc2cc(NC(=O)C3CCCC3)ccc12	-6	-5	-6	-412	-23
SMILES	FXIa inh 1536	Thrombin inh	FXIIa inh	m-calpain inh	hK5 inh
CCCCC(=O)c1c(O)c2ccccc2oc1=O	15	-12	10	17	-1
CCOC(=O)N1CCN(C(=O)C2CCCN(S(=O)(=O)c3cc(C)ccc3OC)C2)CC1 (centres undefined)	1	104*	0	-24	40*
C=CCOc1cccc(C(=O)N2CCCC(CNS(=O)(=O)c3cccs3)C2)c1 (centres undefined)	2	-2	5	11	-2
Cc1ccc(NC(=O)N2CCCC(C(=O)O)C2)cc1 (centres undefined)	1	1	7	-24	3
CCOc1cc(CNC(C)C)c(Cl)cc1OCC(=O)NCCc1ccccc1	-4	-2	2	-24	-14
COc1cccc(/C(O)=C2/C(=O)C(=O)N(CCCN3CCOCC3)C2c2ccncc2)c1 (centres undefined)	-3	1	-4	13	117*
